Results as given in ChEMBL document CHEMBL1649122, “Abc1p is a multidrug efflux transporter that tips the balance in favor of innate azole resistance in Candida krusei” (2009).
In brackets after ≈: the same amount, converted by molar mass. Activity calls are given as the source filed them. The calls are words filed in the database; no cut-off is given here.

Columns and labels:
[1] = molecular target: ATP binding cassette transporter Abc1p (Issatchenkia orientalis) (UniProt Q09GQ4); experiment: Inhibition of Candida krusei IF011 Abc1p assessed as reduction of itraconazole MIC at 1 ug after 48 hrs by agarose diffusion assay; conditions: Pichia kudriavzevii
[2] = molecular target: ATP binding cassette transporter Abc1p (Issatchenkia orientalis) (UniProt Q09GQ4); experiment: Inhibition of Candida krusei Abc1p expressed in Saccharomyces cerevisiae isolate AD assessed as reduction of itraconazole MIC at 1 ug after 48 hrs by agarose diffusion assay; conditions: Pichia kudriavzevii
[3] = molecular target: ATP binding cassette transporter Abc1p (Issatchenkia orientalis) (UniProt Q09GQ4); experiment: Inhibition of Candida krusei B2399 Abc1p assessed as reduction of itraconazole MIC at 1 ug after 48 hrs by agarose diffusion assay; conditions: Pichia kudriavzevii
[4] = system: Pichia kudriavzevii; experiment: Antimicrobial activity against Candida krusei IFO0011 after 48 hrs by CLSI method; type: functional; conditions: IFO0011, 48 h
Outline: (§1)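 Azole MICs were determined by the CLSI M27-A2 broth microdilution reference method. They were interpreted against the CLSI breakpoints. Strains were maintained in YPD medium (1% yeast extract, 2% peptone, 2% glucose).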

[5] = system: Saccharomyces cerevisiae; experiment: Antimicrobial activity against Saccharomyces cerevisiae isolate ADdelta overexpressing Candida krusei ERG11g after 48 hrs by liquid microdilution assay; type: functional
Outline: (§2)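 Liquid broth microdilution susceptibility assay in CSM medium at pH 7.0, which was also the medium used for the expression studies. Fungal strains were maintained in YPD. The S. cerevisiae test strains carry C. krusei ABC1 or fungal ERG11 alleles integrated at the chromosomal PDR5 locus.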

[6] = system: Saccharomyces cerevisiae; experiment: Fold resistant, ratio of MIC for Saccharomyces cerevisiae isolate ADdelta overexpressing Saccharomyces cerevisiae ERG11 to MIC for Saccharomyces cerevisiae isolate ADdelta overexpressing Abc1p; type: functional
Outline: (§3)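 Fold resistance is the ratio of azole MICs between S. cerevisiae overexpressing strains. The MICs were measured by liquid broth microdilution in CSM medium at pH 7.0. The ERG11 or ABC1 constructs are integrated at the PDR5 locus.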

[7] = system: Pichia kudriavzevii; experiment: Antimicrobial activity against Candida krusei NZCDC 89.021 after 48 hrs by CLSI method; type: functional; conditions: NZCDC 89.021, 48 h; outline: as §1
[8] = system: Saccharomyces cerevisiae; experiment: Fold resistant, ratio of MIC for Saccharomyces cerevisiae isolate ADdelta overexpressing Candida krusei ERG11g to MIC for Saccharomyces cerevisiae isolate ADdelta overexpressing Abc1p; type: functional; outline: as §3
[9] = system: Pichia kudriavzevii; experiment: Antimicrobial activity against Candida krusei NZCDC 89.221 after 48 hrs by liquid microdilution assay; type: functional; conditions: NZCDC 89.221, 48 h; outline: as §2
[10] = system: Saccharomyces cerevisiae; experiment: Fold resistant, ratio of MIC for Saccharomyces cerevisiae isolate ADdelta overexpressing Candida krusei ERG11C to MIC for Saccharomyces cerevisiae isolate ADdelta overexpressing Abc1p; type: functional; outline: as §3
[11] = system: Saccharomyces cerevisiae; experiment: Antimicrobial activity against Saccharomyces cerevisiae isolate ADdelta overexpressing Abc1p after 48 hrs by liquid microdilution assay; type: functional; outline: as §2
[12] = system: Pichia kudriavzevii; experiment: Antimicrobial activity against Candida krusei NZCDC 90.147 after 48 hrs by liquid microdilution assay; type: functional; conditions: NZCDC 90.147, 48 h; outline: as §2
[13] = system: Pichia kudriavzevii; experiment: Antimicrobial activity against Candida krusei NZCDC 90.147 after 48 hrs by CLSI method; type: functional; outline: as §1
[14] = system: Pichia kudriavzevii; experiment: Antimicrobial activity against Candida krusei NZCDC 89.021 after 48 hrs by liquid microdilution assay; type: functional; conditions: NZCDC 89.021, 48 h; outline: as §2
[15] = system: Pichia kudriavzevii; experiment: Antimicrobial activity against Candida krusei NZCDC 89.102 after 48 hrs by liquid microdilution assay; type: functional; conditions: NZCDC 89.102, 48 h; outline: as §2
[16] = system: Pichia kudriavzevii; experiment: Antimicrobial activity against Candida krusei B2399 after 48 hrs by CLSI method; type: functional; conditions: B2399, 48 h; outline: as §1
[17] = system: Pichia kudriavzevii; experiment: Antimicrobial activity against Candida krusei NZCDC 89.102 after 48 hrs by CLSI method; type: functional; outline: as §1
[18] = system: Saccharomyces cerevisiae; experiment: Antimicrobial activity against Saccharomyces cerevisiae isolate AD overexpressing Candida krusei ERG11C after 48 hrs by liquid microdilution assay; type: functional; outline: as §2
[19] = system: Pichia kudriavzevii; experiment: Antimicrobial activity against Candida krusei B2399 after 48 hrs by liquid microdilution assay; type: functional; conditions: B2399, 48 h; outline: as §2
[20] = system: Pichia kudriavzevii; experiment: Antimicrobial activity against Candida krusei IFO0011 after 48 hrs by liquid microdilution assay; type: functional; conditions: IFO0011, 48 h; outline: as §2
[21] = system: Pichia kudriavzevii; experiment: Increase in ERG11 mRNA expression in Candida krusei B2399 at 2 times MIC concentration after 1 hr by hot-phenol extraction based Northern blotting; type: functional, organism-based
Outline: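 Logarithmically grown C. krusei B2399 was exposed to azole for 60 min (2x MIC for VRC, MCZ and ITC; 1x MIC for FLC) alongside an untreated control. Total RNA was extracted with hot phenol, and 10 µg was run on 1.2% denaturing agarose. It was Northern blotted and probed with a radiolabeled ERG11 fragment. ACT1 mRNA served as internal control, with EtBr-stained rRNA showing loading.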

[22] = system: Saccharomyces cerevisiae; experiment: Antimicrobial activity against Saccharomyces cerevisiae isolate ADdelta overexpressing Candida albicans ERG11A after 48 hrs by liquid microdilution assay; type: functional; outline: as §2
[23] = system: Saccharomyces cerevisiae; experiment: Fold resistant, ratio of MIC for Saccharomyces cerevisiae isolate ADdelta overexpressing Candida albicans ERG11A to MIC for Saccharomyces cerevisiae isolate ADdelta overexpressing Abc1p; type: functional; outline: as §3
[24] = system: Pichia kudriavzevii; experiment: Antimicrobial activity against Candida krusei NZCDC 89.221 after 48 hrs by CLSI method; type: functional; outline: as §1
[25] = system: Saccharomyces cerevisiae; experiment: Antimicrobial activity against Saccharomyces cerevisiae isolate ADdelta overexpressing Saccharomyces cerevisiae ERG11 after 48 hrs by liquid microdilution assay; type: functional; outline: as §2
[26] = molecular target: ATP binding cassette transporter Abc1p (Issatchenkia orientalis) (UniProt Q09GQ4); experiment: Inhibition of Candida krusei ABC1 expressed in Saccharomyces cerevisiae isolate ADdelta at 8 nM; conditions: Pichia kudriavzevii
[27] = molecular target: ATP binding cassette transporter Abc1p (Issatchenkia orientalis) (UniProt Q09GQ4); experiment: Inhibition of Candida krusei ABC1 expressed in Saccharomyces cerevisiae isolate ADdelta at 19 nM; conditions: Pichia kudriavzevii
Outline: (§4)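 Agarose disk-diffusion test of S. cerevisiae AD overexpressing C. krusei Abc1p, with the parent AD strain as comparison. Cells were pregrown from YPD overnight into CSM to mid-log at 30°C. They were seeded at OD600 0.008 in CSM with 0.6% agarose, overlaid on CSM agar (pH 7.0). Paper disks carrying set nmol amounts of xenobiotic were applied, and plates were incubated at 30°C for 48 h before reading growth inhibition zones.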

[28] = molecular target: ATP binding cassette transporter Abc1p (Issatchenkia orientalis) (UniProt Q09GQ4); experiment: Inhibition of Candida krusei ABC1 expressed in Saccharomyces cerevisiae isolate ADdelta at 0.026 nM; conditions: Pichia kudriavzevii; outline: as §4
[29] = molecular target: ATP binding cassette transporter Abc1p (Issatchenkia orientalis) (UniProt Q09GQ4); experiment: Inhibition of Candida krusei ABC1 expressed in Saccharomyces cerevisiae isolate ADdelta at 87 nM; conditions: Pichia kudriavzevii; outline: as §4

SMILES: CO[C@@H]1C(C)=C[C@H]2C(=O)O[C@H]3C[C@@H](C/C=C(\C)C[C@@H](C)/C=C/C=C(\CO)[C@]2(O)[C@@H]1O)O[C@@]1(CC[C@H](C)[C@@H](C)O1)C3
- Activity [1]: Active
- Activity [2]: Active
- Activity [3]: Active

SMILES: C[C@@H](c1ncncc1F)[C@](O)(Cn1cncn1)c1ccc(F)cc1F [VORICONAZOLE]
- MIC [4]: 1 µg/mL (≈ 2.86 µM)
- MIC [5]: 0.5 µg/mL (≈ 1.43 µM)
- ratio [6]: 8
- MIC [7]: 0.5 µg/mL (≈ 1.43 µM)
- ratio [8]: 64
- MIC [9]: 1 µg/mL (≈ 2.86 µM)
- ratio [10]: 8
- MIC [11]: 0.0078 µg/mL (≈ 0.0223 µM)
- MIC [12]: 2 µg/mL (≈ 5.73 µM)
- MIC [13]: 1 µg/mL (≈ 2.86 µM)
- MIC [14]: 2 µg/mL (≈ 5.73 µM)
- MIC [15]: 2 µg/mL (≈ 5.73 µM)
- MIC [16]: 0.5 µg/mL (≈ 1.43 µM)
- MIC [17]: 0.5 µg/mL (≈ 1.43 µM)
- MIC [18]: 0.063 µg/mL (≈ 0.18 µM)
- MIC [19]: 1 µg/mL (≈ 2.86 µM)
- MIC [20]: 1 µg/mL (≈ 2.86 µM)
- Activity [21]: Active
- MIC [22]: 0.031 µg/mL (≈ 0.0887 µM)
- ratio [23]: 4
- MIC [24]: 0.5 µg/mL (≈ 1.43 µM)
- MIC [25]: 0.063 µg/mL (≈ 0.18 µM)

SMILES: CC(C)=CC(=O)OCC1=C[C@H]2C(=O)O[C@H]3C[C@@H](C/C=C(\C)C[C@@H](C)/C=C/C=C4\CO[C@H]([C@@H]1O)[C@@]42O)O[C@@]1(CC[C@H](C)[C@@H](C)O1)C3
- Activity [1]: Active
- Activity [2]: Active
- Activity [3]: Active

SMILES: CO[C@@H]1C(CO)=C[C@H]2C(=O)O[C@H]3C[C@@H](C/C=C(\C)C[C@@H](C)/C=C/C=C4\CO[C@H]1[C@@]42O)O[C@@]1(CC[C@H](C)[C@@H](C)O1)C3
- Activity [1]: Active
- Activity [2]: Active
- Activity [3]: Active

SMILES: CO[C@@H]1C[C@@H](C[C@H]2CC[C@H](C)[C@H]([C@@H](C)C(=O)O)O2)O[C@]2(O[C@](C)([C@H]3CC[C@@](C)([C@@H]4O[C@@H]([C@H]5O[C@@](O)(CO)[C@H](C)C[C@@H]5C)C[C@@H]4C)O3)C[C@H]2C)[C@@H]1C
- Activity [26]: Active

SMILES: Nc1nc(=O)[nH]cc1F
- Activity [27]: inactive

SMILES: Clc1ccc(COC(Cn2ccnc2)c2ccc(Cl)cc2Cl)c(Cl)c1 (stereo not given) [MICONAZOLE]
- MIC [4]: 4 µg/mL (≈ 9.61 µM)
- MIC [5]: 0.5 µg/mL (≈ 1.2 µM)
- ratio [6]: 4
- MIC [7]: 2 µg/mL (≈ 4.81 µM)
- ratio [8]: 64
- MIC [9]: 4 µg/mL (≈ 9.61 µM)
- ratio [10]: 16
- MIC [11]: 0.0078 µg/mL (≈ 0.0187 µM)
- MIC [13]: 4 µg/mL (≈ 9.61 µM)
- MIC [14]: 4 µg/mL (≈ 9.61 µM)
- MIC [15]: 4 µg/mL (≈ 9.61 µM)
- MIC [16]: 4 µg/mL (≈ 9.61 µM)
- MIC [17]: 2 µg/mL (≈ 4.81 µM)
- MIC [18]: 0.125 µg/mL (≈ 0.3 µM)
- MIC [19]: 2 µg/mL (≈ 4.81 µM)
- Activity [21]: Active
- MIC [22]: 0.063 µg/mL (≈ 0.151 µM)
- ratio [23]: 8
- MIC [24]: 2 µg/mL (≈ 4.81 µM)
- MIC [25]: 0.031 µg/mL (≈ 0.0745 µM)
- Activity [28]: inactive

SMILES: C[C@@H]1[C@H](O)[C@@H](C)/C=C/C=C/C=C/C=C/C=C/C=C/C=C/[C@H](O[C@@H]2O[C@H](C)[C@@H](O)[C@H](N)[C@@H]2O)C[C@@H]2O[C@](O)(C[C@@H](O)C[C@@H](O)[C@H](O)CC[C@@H](O)C[C@@H](O)CC(=O)O[C@H]1C)C[C@H](O)[C@H]2C(=O)O
- Activity [29]: inactive
